Assay results as given in ChEMBL document CHEMBL4732162, “Design, synthesis and evaluation of novel ErbB/HDAC multitargeted inhibitors with selectivity in EGFR mutant cell lines” (Eur J Med Chem, 2021).
Calls of active or inactive are those of the source. The calls are words filed in the database; no cut-off is given here.

What was measured:
[1] = molecular target: T1, Histone deacetylase (Homo sapiens) (UniProt Q13547+O15379+Q9UBN7+Q92769+Q9UQL6+Q8WUI4+Q9BY41+Q96DB2+P56524+Q9UKV0+Q969S8); experiment: Inhibition of HDAC in human A431 cells assessed as increase in histone H3 acetylation at 0.5 to 5 uM after 48 hrs by Western blot analysis; assay type: cell-based; details: A-431, dose 0.5-5 µM
In short: (§1)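 Cells were treated with compound for 48 h and lysed on ice for 30 min in RIPA buffer with protease and phosphatase inhibitors. Lysates were cleared at 14000 g, 4 °C, and protein quantified by BCA. Samples were boiled in loading buffer, run on 10–12% SDS-PAGE and transferred to PVDF. Membranes were blocked 2 h, incubated in primary antibody overnight at 4 °C, then in secondary antibody 2 h at room temperature.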

NCI-H1975 [2] = experiment: Antiproliferative activity against human NCI-H1975 cells incubated for 72 hrs by MTT assay; assay type: functional, cell-based; details: NCI-H1975, 72 h
NCI-H1975 [3] = experiment: Antiinvasive activity against human NCI-H1975 cells measured after 72 hrs by crystal violet dye-based transwell assay; assay type: functional, cell-based; details: dose 0.5-5 µM
In short: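 NCI-H1975 cells, 1 × 10⁴/well, seeded in serum-free medium in the upper chamber of a transwell insert. The lower chamber held 10% FBS medium with compound at the indicated dilutions, for 72 h. Non-invading cells were swabbed off. Cells on the membrane underside were fixed in 10% buffered formalin for 1 h, stained with crystal violet for 1 h, and imaged in three random fields.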

A549 = experiment: Antiproliferative activity against human A549 cells incubated for 72 hrs by MTT assay; assay type: functional, cell-based; details: A549, 72 h
[4] = molecular target: T2, Epidermal growth factor receptor (Homo sapiens, UniProt P00533); experiment: Inhibition of EGFR (unknown origin) by mobility shift assay
T2 sequence (P00533 whole entry): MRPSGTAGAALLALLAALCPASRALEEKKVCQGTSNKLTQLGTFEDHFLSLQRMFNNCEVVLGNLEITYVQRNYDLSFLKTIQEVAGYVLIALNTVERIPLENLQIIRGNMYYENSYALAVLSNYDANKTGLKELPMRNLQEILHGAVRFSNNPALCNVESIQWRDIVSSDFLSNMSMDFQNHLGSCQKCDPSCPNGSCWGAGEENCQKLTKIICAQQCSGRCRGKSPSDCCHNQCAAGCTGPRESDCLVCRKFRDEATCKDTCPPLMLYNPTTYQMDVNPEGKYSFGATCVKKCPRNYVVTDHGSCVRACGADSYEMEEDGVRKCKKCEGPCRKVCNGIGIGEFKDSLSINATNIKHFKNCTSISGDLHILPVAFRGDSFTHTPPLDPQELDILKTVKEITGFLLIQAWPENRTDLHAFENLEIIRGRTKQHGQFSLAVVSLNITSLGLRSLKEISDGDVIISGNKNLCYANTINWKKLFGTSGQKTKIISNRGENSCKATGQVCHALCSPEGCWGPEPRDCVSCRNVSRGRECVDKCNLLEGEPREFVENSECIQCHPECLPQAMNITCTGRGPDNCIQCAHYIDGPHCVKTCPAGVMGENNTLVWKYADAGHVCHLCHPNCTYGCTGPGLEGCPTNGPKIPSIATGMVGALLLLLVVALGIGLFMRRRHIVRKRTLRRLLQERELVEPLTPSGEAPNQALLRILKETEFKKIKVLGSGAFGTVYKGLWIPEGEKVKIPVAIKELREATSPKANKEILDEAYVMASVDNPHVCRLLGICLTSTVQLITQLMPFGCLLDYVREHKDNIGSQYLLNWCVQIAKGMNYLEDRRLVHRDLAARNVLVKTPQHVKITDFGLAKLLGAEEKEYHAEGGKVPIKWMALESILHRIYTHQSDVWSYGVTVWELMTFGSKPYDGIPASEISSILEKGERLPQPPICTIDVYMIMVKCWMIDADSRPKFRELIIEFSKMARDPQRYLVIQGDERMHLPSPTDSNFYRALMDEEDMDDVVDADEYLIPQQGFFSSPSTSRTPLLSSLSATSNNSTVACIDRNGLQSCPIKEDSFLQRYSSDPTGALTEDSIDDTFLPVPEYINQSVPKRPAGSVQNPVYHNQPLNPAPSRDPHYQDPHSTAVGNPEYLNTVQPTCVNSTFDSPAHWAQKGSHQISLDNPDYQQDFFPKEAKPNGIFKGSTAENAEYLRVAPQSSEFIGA

[5] = molecular target: T1, Histone deacetylase (Homo sapiens); experiment: Inhibition of HDAC in human NCI-H1975 cells assessed as increase in histone H3 acetylation at 2.5 uM after 1 to 12 hrs by Western blot analysis; assay type: cell-based; details: time lower 1.0 hrs, time upper […]
NCI-H1975 [6] = experiment: Induction of apoptosis in human NCI-H1975 cells assessed as early apoptotic cells at 2.5 uM incubated for 48 hrs by propidium iodide and annexin-V FITC staining based flow cytometry (reference value: 6.67 %); assay type: functional
NCI-H1975 [7] = experiment: Induction of apoptosis in human NCI-H1975 cells assessed as early apoptotic cells at 0.5 uM incubated for 48 hrs by propidium iodide and annexin-V FITC staining based flow cytometry (reference value: 6.67 %); assay type: functional
[8] = molecular target: T2, Epidermal growth factor receptor; experiment: Inhibition of EGFR in human A431 cells assessed as reduction in EGFR phosphorylation at Tyr-1173 residues at 0.5 to 5 uM after 48 hrs by Western blot analysis; assay type: cell-based; details: A-431, dose 0.5-5 µM; in short: as §1
[9] = molecular target: Epidermal growth factor receptor (Homo sapiens, UniProt P00533, L858R/T790M); experiment: Inhibition of EGFR L858R/T790M (unknown origin) by mobility shift assay
Epidermal growth factor receptor (Homo sapiens, UniProt P00533, L858R/T790M), sequence (P00533 25-1210 T790M/L858R limits assumed): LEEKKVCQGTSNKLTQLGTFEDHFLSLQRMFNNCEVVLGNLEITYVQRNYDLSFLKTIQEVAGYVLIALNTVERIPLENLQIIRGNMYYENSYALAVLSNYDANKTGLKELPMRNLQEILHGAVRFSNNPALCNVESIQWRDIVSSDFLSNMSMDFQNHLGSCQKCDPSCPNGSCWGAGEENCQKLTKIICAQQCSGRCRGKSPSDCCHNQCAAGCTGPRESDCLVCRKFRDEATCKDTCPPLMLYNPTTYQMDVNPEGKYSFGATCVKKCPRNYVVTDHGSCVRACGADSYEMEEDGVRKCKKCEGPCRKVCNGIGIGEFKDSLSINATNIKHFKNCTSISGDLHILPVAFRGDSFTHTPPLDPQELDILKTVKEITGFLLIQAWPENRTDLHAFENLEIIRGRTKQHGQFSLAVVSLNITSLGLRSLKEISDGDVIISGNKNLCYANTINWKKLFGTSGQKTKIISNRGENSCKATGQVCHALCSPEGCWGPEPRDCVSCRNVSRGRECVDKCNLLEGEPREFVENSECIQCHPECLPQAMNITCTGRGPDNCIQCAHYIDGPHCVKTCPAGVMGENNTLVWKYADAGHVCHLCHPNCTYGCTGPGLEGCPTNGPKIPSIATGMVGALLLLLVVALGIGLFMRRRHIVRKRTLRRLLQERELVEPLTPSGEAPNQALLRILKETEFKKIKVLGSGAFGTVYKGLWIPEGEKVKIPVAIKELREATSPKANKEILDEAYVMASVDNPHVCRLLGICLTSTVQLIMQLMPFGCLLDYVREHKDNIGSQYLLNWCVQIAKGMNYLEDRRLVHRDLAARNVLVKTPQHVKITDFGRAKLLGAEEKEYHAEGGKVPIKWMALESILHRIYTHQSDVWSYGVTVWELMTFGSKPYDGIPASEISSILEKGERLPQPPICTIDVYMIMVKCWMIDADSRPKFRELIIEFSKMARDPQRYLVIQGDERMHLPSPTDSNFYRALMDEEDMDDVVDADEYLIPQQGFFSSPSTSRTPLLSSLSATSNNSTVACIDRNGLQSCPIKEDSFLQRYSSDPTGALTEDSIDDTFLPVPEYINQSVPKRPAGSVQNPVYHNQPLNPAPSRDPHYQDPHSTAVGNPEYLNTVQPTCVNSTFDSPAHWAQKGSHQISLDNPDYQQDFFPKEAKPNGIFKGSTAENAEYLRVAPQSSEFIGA

[10] = molecular target: Epidermal growth factor receptor (Homo sapiens, UniProt P00533, L858R); experiment: Inhibition of EGFR L858R (unknown origin) by mobility shift assay
Epidermal growth factor receptor (Homo sapiens, UniProt P00533, L858R), sequence (P00533 25-1210 L858R limits assumed): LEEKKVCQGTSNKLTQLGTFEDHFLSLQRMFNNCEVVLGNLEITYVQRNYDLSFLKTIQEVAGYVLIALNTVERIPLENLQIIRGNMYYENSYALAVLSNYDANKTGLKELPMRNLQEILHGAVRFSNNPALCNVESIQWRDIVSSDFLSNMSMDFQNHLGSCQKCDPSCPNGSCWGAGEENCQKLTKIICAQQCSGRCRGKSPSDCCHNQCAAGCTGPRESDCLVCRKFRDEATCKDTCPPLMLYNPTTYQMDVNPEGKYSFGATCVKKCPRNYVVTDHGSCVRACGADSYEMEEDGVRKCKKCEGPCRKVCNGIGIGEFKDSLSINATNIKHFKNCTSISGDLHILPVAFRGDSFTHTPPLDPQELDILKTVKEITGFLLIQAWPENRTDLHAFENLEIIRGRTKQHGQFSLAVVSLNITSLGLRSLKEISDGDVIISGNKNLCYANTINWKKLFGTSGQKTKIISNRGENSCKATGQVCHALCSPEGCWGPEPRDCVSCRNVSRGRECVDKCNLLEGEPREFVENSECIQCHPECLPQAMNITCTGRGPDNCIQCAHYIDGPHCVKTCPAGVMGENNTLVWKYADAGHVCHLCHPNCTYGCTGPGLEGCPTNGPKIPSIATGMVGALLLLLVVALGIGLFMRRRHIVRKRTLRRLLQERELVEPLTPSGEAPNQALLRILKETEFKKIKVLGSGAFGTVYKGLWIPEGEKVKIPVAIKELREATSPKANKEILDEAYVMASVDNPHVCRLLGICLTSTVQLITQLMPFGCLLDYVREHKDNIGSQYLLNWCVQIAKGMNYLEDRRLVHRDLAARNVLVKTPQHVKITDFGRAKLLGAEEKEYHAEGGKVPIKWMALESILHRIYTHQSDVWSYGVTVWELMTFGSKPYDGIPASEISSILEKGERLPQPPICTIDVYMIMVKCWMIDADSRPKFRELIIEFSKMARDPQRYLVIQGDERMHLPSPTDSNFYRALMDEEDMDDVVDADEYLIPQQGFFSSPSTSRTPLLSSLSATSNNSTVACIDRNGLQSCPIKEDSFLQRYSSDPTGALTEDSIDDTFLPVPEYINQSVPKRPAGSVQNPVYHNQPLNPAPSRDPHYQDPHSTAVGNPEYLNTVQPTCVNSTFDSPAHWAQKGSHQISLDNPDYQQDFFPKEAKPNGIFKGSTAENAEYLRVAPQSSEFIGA

Histone deacetylase 1 = Histone deacetylase 1 (Homo sapiens, UniProt Q13547); experiment: Inhibition of HDAC1 (unknown origin)
Histone deacetylase 1, sequence (Q13547 whole entry): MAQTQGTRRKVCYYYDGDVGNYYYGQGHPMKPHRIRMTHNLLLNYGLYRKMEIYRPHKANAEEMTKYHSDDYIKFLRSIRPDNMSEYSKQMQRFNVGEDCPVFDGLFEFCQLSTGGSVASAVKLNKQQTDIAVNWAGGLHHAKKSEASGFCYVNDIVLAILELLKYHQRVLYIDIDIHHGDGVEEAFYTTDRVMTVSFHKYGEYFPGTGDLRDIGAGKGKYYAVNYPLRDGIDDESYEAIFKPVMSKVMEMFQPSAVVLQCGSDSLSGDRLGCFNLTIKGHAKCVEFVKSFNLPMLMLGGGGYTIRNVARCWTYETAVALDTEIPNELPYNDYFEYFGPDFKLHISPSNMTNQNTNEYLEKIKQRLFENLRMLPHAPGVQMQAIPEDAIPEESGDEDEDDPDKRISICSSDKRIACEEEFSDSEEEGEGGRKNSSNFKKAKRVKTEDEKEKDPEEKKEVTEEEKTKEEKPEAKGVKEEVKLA

`C=CC(=O)Nc1cc2c(Nc3ccc(F)c(Cl)c3)ncnc2cc1OCc1cn(CCCC(=O)NO)nn1` was tested, and the inhibition [1] was “Active”, the IC50 (NCI-H1975 [2]) was 1820 nM and the Activity (NCI-H1975 [3]) was “Dose-dependent effect”. For the same compound, the IC50 (A549) was greater than 50 µM, the IC50 [4] was 0.35 nM and the inhibition [5] was “Active”. The Activity (NCI-H1975 [6]) was 31.38%, the Activity (NCI-H1975 [7]) was 24.28% and the inhibition [8] was “Active”. The IC50 [9] was 1.5 nM, the IC50 [10] was 1.1 nM and the IC50 (Histone deacetylase 1) was 75 nM.
